The term IC50 denotes the concentration at which inhibition is half-maximal. One may read the inhibition in vivo as the share of the control response that was lost under treatment. A word on the LD50: it is the dose expected to kill half of the subjects tested.

Activity calls are given as the source filed them. The rule behind the calls is not given here.

Series [1] relates to Macrophage. The experiment in a line: Inhibition of LPS-induced NO production in C57BL/6 mouse macrophages preincubated with compound for 1 hr before LPS challenge measured after 24 hrs by Griess method. The series is classed as functional, cell-based. Particulars: C57BL/6, Macrophage. In short, it runs like this:
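Peritoneal macrophages harvested from male C57BL/6J mice 3 days after ip thioglycollate; 1 × 10^5 cells/well in RPMI-1640 + 5% newborn calf serum, nonadherent cells removed after 2 h. Compounds added 1 h before LPS 1 μg/mL; 24 h later supernatant nitrite read by Griess reagent at 570 nm against a nitrite standard curve. IC50 from ≥2 experiments in triplicate; selectivity index = cytotoxicity IC50 / NO-inhibition IC50.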
In general terms: Griess reagent forms a coloured azo dye with nitrite.

A short description of series [2]: Cytotoxicity against C57BL/6 mouse macrophages after 24 hrs by MTT assay. Type of series: cell-based. Particulars: C57BL/6, Macrophage. In outline: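 Thioglycollate-elicited peritoneal macrophages from male C57BL/6 mice, 1 × 10^5 cells/well, adhered 2 h, then exposed to compounds 24 h. Washed, MTT (5 mg/mL in PBS) added 4 h at 37 °C, formazan dissolved in DMSO, absorbance 570 nm.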
A general note: Tetrazolium dyes change colour on reduction, which living cells bring about.

Series [3] deals with Macrophage. The experiment in a line: Selectivity index, ratio of IC50 for C57BL/6 mouse macrophages to IC50 for LPS-induced NO production in C57BL/6 mouse macrophages.
For series [4], the system named is Macrophage. The experiment in a line: Inhibition of intrinsic NO production in C57BL/6 mouse macrophages at 10 uM measured after 24 hrs by Griess method. Type of series: functional, cell-based. In outline: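 Unstimulated peritoneal macrophages (no LPS) cultured 2 h, then exposed to compound at 10 μM for 24 h. Supernatant nitrite measured by Griess assay at 570 nm against a standard curve; untreated, vehicle and LPS (1 μg/mL) wells as controls. Three independent experiments, mean ± SEM.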

Series [5] deals with Mus musculus. As to the kind of experiment: Antiinflammatory activity in Kunming mouse assessed as inhibition of croton oil-induced ear edema at 5 umol/kg, po administered before challenge relative to vehicle-treated control. Type of series: functional. In outline:
(§1)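 Male Kunming mice; croton oil applied topically to left ear at 0.4 mg/ear. Test agent or equal-volume vehicle given 1 h before (po 5, 10, 20 μmol/kg; sc 77, 154, 308 μmol/kg). Euthanized under pentobarbital 4 h after croton oil; 8 mm ear punches weighed, left minus right weight = edema; inhibition vs vehicle group. n = 10 (po) or 8–9 (sc); mean ± SEM.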

Series [6] deals with Mus musculus. The experiment in a line: Antiinflammatory activity in Kunming mouse assessed as inhibition of croton oil-induced ear edema at 10 umol/kg, po administered before challenge relative to vehicle-treated control. Type of series: functional. In short, it runs like this:
as §1

Series [7] has as its system Mus musculus. As to the kind of experiment: Antiinflammatory activity in Kunming mouse assessed as inhibition of croton oil-induced ear edema at 20 umol/kg, po administered before challenge relative to vehicle-treated control. Type of series: functional. In outline:
as §1

The test system of series [8] is Mus musculus. The experiment in a line: Antiinflammatory activity in specific pathogen-free COPD-like lung inflammation BALB/c mouse model assessed as inhibition of neutrophils at 2 umol/kg/day, po for 35 days measured 24 hrs post last dose relative to vehicle-treated control. The series is classed as functional. In short, it runs like this:
(§2)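 Male SPF BALB/c mice (18−20 g) given cigarette smoke 5 min twice daily (days 2−13, 15−35) plus LPS 20 μg in 30 μL saline on days 1 and 14. Oral dosing 1 h before first exposure, daily for 35 days. BAL (3 × 0.8 mL ice-cold saline) collected about 24 h after final dose. Centrifuged pellet resuspended in 200 μL PBS and counted by hemocytometer for differential cells.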

Series [9] deals with Mus musculus. As to the kind of experiment: Antiinflammatory activity in specific pathogen-free COPD-like lung inflammation BALB/c mouse model assessed as inhibition of white blood cells at 2 umol/kg/day, po for 35 days measured 24 hrs post last dose relative to vehicle-treated control. Type of series: functional, organism-based. In outline: as §2
Series [10] relates to Mus musculus. As to the kind of experiment: Antiinflammatory activity in specific pathogen-free COPD-like lung inflammation BALB/c mouse model assessed as inhibition of eosinophils at 2 umol/kg/day, po for 35 days measured 24 hrs post last dose relative to vehicle-treated control. Type of series: functional, organism-based. In short, it runs like this: as §2
Series [11] has as its system Mus musculus. The experiment in a line: Antiinflammatory activity in specific pathogen-free COPD-like lung inflammation BALB/c mouse model assessed as inhibition of TNFalpha level at 2 umol/kg/day, po for 35 days measured 24 hrs post last dose relative to vehicle-treated control. The series is classed as functional, organism-based. In outline:
(§3)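 Male SPF BALB/c mice (18−20 g) exposed to cigarette smoke 5 min twice daily on days 2−13 and 15−35, with 20 μg LPS in 30 μL saline on days 1 and 14. Dosed orally 1 h before first exposure, daily for 35 days. Lungs lavaged 3× with 0.8 mL ice-cold saline about 24 h after last dose. Supernatant cytokines measured by ELISA. n = 8−11, mean ± SEM, Student's t test.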

For series [12], the system named is Mus musculus. As to the kind of experiment: Antiinflammatory activity in specific pathogen-free COPD-like lung inflammation BALB/c mouse model assessed as inhibition of IL-1beta level at 2 umol/kg/day, po for 35 days measured 24 hrs post last dose relative to vehicle-treated control. The series is classed as functional, organism-based. In outline:
as §3

For series [13], the system named is Mus musculus. As to the kind of experiment: Antiinflammatory activity in specific pathogen-free COPD-like lung inflammation BALB/c mouse model assessed as inhibition of IL-6 level at 2 umol/kg/day, po for 35 days measured 24 hrs post last dose relative to vehicle-treated control. Type of series: functional, organism-based. In short, it runs like this: as §3

Series [14] in a line: Toxicity in Kunming mouse administered orally as single dose measured over 14 days. The series is classed as organism-based. Particulars: in vivo, po. In outline:
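SPF Kunming mice, half male and half female, fasted 16 h with water allowed, then weighed and randomized at 10/group. Single gavage dose (0.1 mL/10 g) at various doses, with solvent-only controls. Survival monitored for 14 days.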

For `COC(=O)[C@]12OC[C@]34[C@H]([C@@H](O)[C@@H]1O)[C@@]1(C)CC(=O)C(OC(=O)CCC(=O)OCCCCOc5no[n+]([O-])c5S(=O)(=O)c5ccccc5)=C(C)[C@@H]1C[C@H]3OC(=O)[C@H](OC(=O)C=C(C)C)[C@@H]24`, the results for the half-inhibitory concentration (IC50) in [1] and in [2] were 89 nM and 790 nM, respectively. Moreover, the “Ratio IC50” value in series [3] is on record as 8.9. Moreover, in series [4], the inhibition result is “inactive”. In addition, the inhibition in vivo at 5 µmol/kg in [5] was 29.4%. Further, the inhibition in vivo at 10 µmol/kg in series [6] is 39.9%. The inhibition in vivo at 20 µmol/kg in series [7] turned out to be 53.9%. Also, in series [8], the inhibition in vivo at 2 µmol/kg is 85%. In addition, the inhibition result in series [9], in series [10], in series [11], in [12] and in series [13] was “Active” throughout. Moreover, the LD50 at 336 h in series [14] was 41.1 µmol/kg.
